Screening results deposited in PubChem BioAssay by several laboratories.
An excerpt weighted towards active compounds, which were near 2% of everything screened.
PvdQ acylase – blocks Pseudomonas aeruginosa PvdQ acylase activity | purified PvdQ acylase, fluorescence plate reader | inhibition, % at 10 µM | 0.063% of 340,000 active | AID 488965; in the data active means inhibition above about 30%, passing the limit was not always enough;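 further: 0% = vehicle neutral wells and 100% = reference inhibitor wells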
HKDC1 inh – inhibitors of human hexokinase HKDC1 | Q2TB90 | recombinant HKDC1, G6PDH/diaphorase resazurin coupled fluorescence | inhibition, % at 20 µM | 0.16% of 340,000 active;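 active means inhibition above about 35% when tested at 20 µM, limit read from the data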;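 further: plate controls were DMSO wells with enzyme for no effect and DMSO wells lacking enzyme for full effect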
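Incubation: 90 min at room temperature in dark / Material: recombinant HKDC1 (HK5) hexokinase enzyme, produced in-house / Quantity: enzyme 5 µg/mL final / Compound: one dose of 20 µM, 1% DMSO / Reagent: glucose and ATP substrates / Buffer or medium: Tris pH 8.0 buffer with MgCl2, Tween-20, BSA, BME / Technique: resorufin fluorescence at 613 nm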
MIN6 prolif – MIN6 beta-cell proliferation induction | proliferation, % at 10 µM | AID 2380 | MIN6 cells proliferation, ATPlite luminescence, 48 h; cells starved in 0.2% serum; 100% = growth in 10% serum | 0.29% of 330,000 active;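 active means compounds whose signal lies at least 3.5 SD above the mean of all wells on their plate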;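 further: 0% = DMSO-treated cells in low-serum medium and 100% = 10% serum control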
ATG4B inh – inhibitors of human ATG4B cysteine protease. 0.51% of 340,000 active. AID 504462. inhibition, % at 8.33 µM. ATG4B cleavage of LC3-PLA2, NBD-HPC fluorescence, 1 h. Q9Y4P1; in the data active means inhibition above about 40%
Target sequence (Q9Y4P1 whole entry, looked up): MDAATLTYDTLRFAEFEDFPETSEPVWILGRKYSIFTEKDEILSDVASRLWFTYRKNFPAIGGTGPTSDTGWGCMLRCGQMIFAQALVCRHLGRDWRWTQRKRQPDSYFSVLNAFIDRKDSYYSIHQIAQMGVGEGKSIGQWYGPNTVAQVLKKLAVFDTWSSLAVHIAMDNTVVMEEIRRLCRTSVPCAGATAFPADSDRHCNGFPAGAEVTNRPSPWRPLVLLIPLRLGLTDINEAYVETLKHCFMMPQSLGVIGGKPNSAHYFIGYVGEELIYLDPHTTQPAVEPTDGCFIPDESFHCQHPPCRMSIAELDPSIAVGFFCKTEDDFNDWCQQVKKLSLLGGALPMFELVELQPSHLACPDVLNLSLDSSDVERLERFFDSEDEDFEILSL
IMP-1 inhibitor – inhibitors of Pseudomonas aeruginosa IMP-1 metallo-beta-lactamase; purified IMP-1, nitrocefin hydrolysis, epi-absorbance fluorescence; inhibition, % at 5.6 µM; 0.45% of 290,000 active;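 active means inhibition above the mean plus 3 SD of all compounds in the same screening run, cut at about 4.5% in these data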;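 further: 0% = IMP-1 with DMSO and 100% = DMSO wells lacking enzyme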
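Assay system: purified recombinant IMP-1 beta-lactamase. Input: IMP-1 0.2 nM before substrate addition. Buffer or medium: Zinc- and detergent-supplemented HEPES buffer, pH 7.1. Schedule: 25 °C, 15 min preincubation, 25 min reaction. Signal: Epi-absorbance fluorescence, 480 nm excitation, 530 nm emission. Evaluation: percent inhibition from optical density relative to buffer-blank wells.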
VIM-2 inh – blocks Pseudomonas aeruginosa VIM-2 metallo-beta-lactamase. purified VIM-2, nitrocefin hydrolysis, epi-absorbance fluorescence. 0.89% of 290,000 active. AID 1527. inhibition, % at 5.6 µM;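 active means inhibition above the mean of all tested compounds plus 3 SD, cutoff set per screening run, cut at about 7.5% in these data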;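 further: red hydrolysis product quenches plate fluorescence so inhibitors raise well fluorescence; 0% = enzyme with DMSO and 100% = DMSO without enzyme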
ATG4B confirm – confirmation of human ATG4B inhibitors | shares compounds with ATG4B inh | ATG4B protease fluorescent substrate cleavage assay | inhibition, % at 8.33 µM | 92% of 320 active | AID 504757; in the data active means inhibition above about 39%
PLA2 ctr – PLA2 (human) inhibition in ATG4B counter-screen; shares compounds with ATG4B inh; purified PLA2, NBD-C6-HPC fluorescence, 45 min; inhibition, % at 8.33 µM; 66% of 1,600 active; in the data active means inhibition above about 50%
Target sequence (P04054 whole entry, looked up): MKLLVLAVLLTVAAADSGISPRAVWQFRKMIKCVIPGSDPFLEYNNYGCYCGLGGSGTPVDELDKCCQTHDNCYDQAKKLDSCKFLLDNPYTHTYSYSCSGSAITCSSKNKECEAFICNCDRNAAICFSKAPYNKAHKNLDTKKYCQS
* = called active by the depositor; / = no result given.

SMILES | PvdQ acylase | HKDC1 inh | MIN6 prolif | ATG4B inh | IMP-1 inhibitor | VIM-2 inh | PLA2 ctr | others
O=C(O)c1ccc(NC(=O)c2ccccc2NC(=O)c2cccc(F)c2)cc1 | -2 | -1 | -2 | 2 | -2 | -2 | /
COc1cccc2cc(C(=O)C3=C(O)C(=O)N(c4cc(C)on4)C3c3cccs3)oc12 (stereo not drawn) | 3 | -3 | -2 | 12 | 1 | 1 | /
O=C(CCc1ccccc1)c1nnc(-c2ccccc2)o1 | -11 | -9 | 1 | 7 | -2 | -3 | /
COc1c(CC=C(C)C)cc(C2CC(=O)c3c(O)cc(O)cc3O2)cc1CC=C(C)C (stereo not drawn) | -11 | 6 | -8 | -11 | / | / | /
COc1ccc(S(=O)(=O)NNC(=O)c2csc(-n3nc(C)cc3C(F)(F)F)n2)cc1 | -15 | 10 | 1 | -18 | -2 | -3 | /
O=C(NCc1nnc2c3ccccc3c(-c3ccccc3)nn12)c1ccc(Cl)cc1 | -13 | 14 | -4 | 42* | -4 | 0 | 58*
CCn1c(SCC(=O)Nc2cc(C(C)(C)C)nn2-c2ccccc2)nnc1-c1cccs1 | 6 | -2 | 5 | -3 | 0 | -2 | /
COc1ccc(NC(=O)c2ccco2)cc1NC(=O)c1c(OC)cccc1OC | -4 | -1 | 0 | 46* | -2 | 0 | 52*
S=c1[nH]nc(-c2ccccc2)n1/N=C/c1ccc(-c2ccccc2Cl)o1 | -10 | -5 | -3 | 42* | -1 | -4 | 58*
CC(C)CSC1=NSC2=NC(=O)/C(=C\c3coc4ccccc4c3=O)C(=N)N12 | -10 | 3 | -6 | 50* | -2 | -4 | 53*
O=C(Nc1nnc(CSCc2ccccc2F)s1)c1cccc([N+](=O)[O-])c1 | -1 | -1 | -3 | 51* | 0 | 5 | 58*
O=C(c1ccc2c(=O)n(Cc3ccc4c(c3)OCO4)c(=S)[nH]c2c1)N1CCCCC1 | 1 | 14 | -3 | 55* | 0 | 0 | 8
CC(C(=O)Nc1nccs1)c1ccc([N+](=O)[O-])cc1 (stereo not drawn) | -2 | -8 | -3 | -2 | 1 | 1 | /
COCCNC(=S)N/N=C(\C)c1cccc(OC)c1 | -5 | 2 | -3 | -4 | -2 | 0 | /
Cc1ccc(NC(=O)C2CCN(c3ncnc4c3nc3n4CCCCC3)CC2)cc1Cl | 1 | 1 | -4 | 60* | -1 | -1 | 69*
CNC(=S)N/N=C/c1ccc(-c2cc([N+](=O)[O-])ccc2Cl)o1 | -1 | -6 | 0 | -2 | -2 | -1 | /
CCn1c2ccccc2c2nnc(SCC(=O)OCN3C(=O)c4ccccc4C3=O)nc21 | 10 | 17 | 1 | -6 | -5 | -1 | /
O=C(CC1Nc2cccc3cccc(c23)NC1=O)Nc1ccccc1 (stereo not drawn) | -2 | 16 | 1 | -4 | -2 | 1 | /
Cc1c(Cl)c([N+](=O)[O-])nn1Cc1ccc(C(=O)N/N=C\c2cccc(Br)c2)o1 | 2 | 9 | -3 | 58* | -2 | -7 | 68*
Cc1csc(CNc2ncnc3ccc(-c4cccc(Cl)c4)cc23)c1 | 5 | -3 | -5 | 17 | / | / | /
O=C(Nc1cc(-c2ccccc2)sc1C(=O)O)c1cccc(F)c1 | -12 | 7 | -6 | 93* | 2 | 0 | 91*
COc1ccccc1CNC(=O)COC(=O)c1cc2ccccc2o1 | -18 | -5 | 0 | 1 | / | / | /
Cc1occc1C(=O)NNC(=O)c1ccccc1Br | -12 | -12 | 0 | -5 | -2 | -2 | /
Cc1ccc2nc(NC(=O)COC(=O)c3ccc(Br)o3)sc2c1 | -14 | 5 | -6 | -16 | -1 | 1 | /
CCC1=NN2C(=N)/C(=C\c3cccn3-c3c(C)cccc3C)C(=O)N=C2S1 | -10 | 6 | -1 | 84* | -3 | 1 | 87*
SMILES | PvdQ acylase | HKDC1 inh | MIN6 prolif | ATG4B inh | IMP-1 inhibitor | VIM-2 inh | PLA2 ctr | others
O=C(NCc1ccccc1)c1ccc2nc(-c3ccco3)c(-c3ccco3)nc2c1 | -7 | 32 | 1 | 44* | -2 | 0 | 31
O=C(Cn1cc(C(=O)c2ccco2)c2ccccc21)NC1CC1 | -10 | -5 | 3 | -3 | -1 | -3 | /
Cc1ccc(-c2csc(N/N=C/c3ccco3)n2)cc1 | -12 | 1 | -6 | 41* | -5 | 0 | 38
O=C(Cn1cccc1C(=O)c1ccccc1)NCCc1ccc(Cl)cc1 | -12 | -3 | 6 | 45* | -1 | -5 | 53*
Cn1c(C(=O)NCc2cccs2)cc2c(=O)n(C)c3ccccc3c21 | -6 | -2 | -3 | -1 | -4 | -1 | /
COc1ccc(C(C)=O)cc1CSc1nc2ccccc2c(=O)n1-c1ccccc1C | -7 | 3 | 0 | 53* | -3 | -6 | 81*
O=C(c1ccc(Cn2c(=O)[nH]c3ccccc3c2=O)cc1)N1CCN(c2ccccn2)CC1 | -5 | -6 | -3 | 4 | -1 | -3 | /
COC(=O)COc1ccc(-c2ccc(F)cc2)cc1C=O | -4 | -7 | -3 | 43* | 2 | 3 | 59*
CCOc1ccc2[nH]c(=O)c(CN(CCCN3CCOCC3)C(=O)Nc3ccc(F)cc3)cc2c1 | -9 | -8 | / | -6 | / | / | /
COc1cccc(NC(=O)NC2CCCc3ccccc32)c1 (stereo not drawn) | -1 | -6 | 0 | 62* | -2 | -1 | 62*
COc1ccc(OCc2nnc(SCC(=O)NC3CC3)n2C)cc1 | 3 | -3 | -4 | -5 | -3 | -3 | /
CC1CCCCC1NC(=O)COC(=O)c1c2c(nc3ccccc13)/C(=C/c1ccco1)CC2 (stereo not drawn) | -28 | 3 | / | 53* | -3 | 1 | 45 | ATG4B confirm=75*
CC1CCN(C(=O)c2ccc3c(c2)NC(=O)/C(=C/c2ccccc2)S3)CC1 | -9 | 2 | -7 | 56* | -2 | -2 | 76*
COc1ccccc1NS(=O)(=O)c1cccc(-n2c(O)c(C=Nc3ccccc3C(=O)O)c3ccccc3c2=O)c1 | -1 | 24 | -5 | 51* | -4 | -5 | 74*
CC(C)C[C@H](NC(=O)OC(C)(C)C)C(=O)N/N=C/C1=Cc2ccccc2OC1C (stereo partly drawn) | -2 | -5 | -6 | 42* | -3 | 0 | 31 | ATG4B confirm=69*
C#Cc1ccc([C@@H]2C=C(C(=O)O)O[C@H](OCC)[C@H]2CCCO)cc1 | -15 | -6 | -4 | 59* | / | / | 72*
O=C1NC(=S)/C(=C\c2ccc(-c3ccccc3Cl)o2)S1 | 5 | 13 | / | 65* | 1 | 4 | 8
CCOc1ccc(-c2cc(NC(=O)c3c(F)cccc3F)c(C(=O)O)s2)cc1 | 10 | 6 | -4 | 92* | 0 | 1 | 94*
CC(c1ccccc1)n1c(CO)nc2ccccc21 (stereo not drawn) | -1 | 3 | -2 | -12 | -2 | -2 | /
